# Measurements from different studies.
# Each line is one published result; the experiments were not run side by side.
# LCK: Tyrosine-protein kinase Lck (LCK, Homo sapiens, UniProt P06239)
# LCK phosphorylated: Tyrosine-protein kinase Lck, phosphorylated (LCK, Homo sapiens, UniProt P06239)
Structure (SMILES),target,read-out,mode,technique,tested at,measurement,result
Cc1ccc(Nc2nccc(N(C)c3ccc4c(C)n(C)nc4c3)n2)cc1S(N)(=O)=O,LCK,enzyme activity,inhibitor,,10 µM,inhibition,99%
CCOc1cc(-c2nncn2C)ccc1Nc1ncc2cc(C)nc(NCC(C)(C)C)c2n1,LCK,enzyme activity,inhibitor,FRET,1 µM,inhibition,< 15%
CN(C)C1CCN(CC#Cc2nn(C3CCCC3)c3nc(NCc4ccccc4)ncc23)C1 (centres unmarked),LCK,enzyme activity,inhibitor,FRET,1 µM,inhibition,31%
COc1cc(/C=C/C(=O)CC(=O)/C=C/c2ccc(O)c(OC)c2)ccc1O,LCK,enzyme activity,inhibitor,,1 µM,activity vs control,80%
COc1cc(-c2cn(C3CCc4c(F)cccc4N(CC(F)(F)F)C3=O)nn2)ccc1-n1cnc(C)c1 (centres unmarked),LCK,cell-free assay,,competition with immobilised ligand,1 µM,remaining binding,100%
FC(F)(F)Oc1cccc(-c2cnc3ccc(-c4ccncc4)nn23)c1,LCK,enzyme activity,inhibitor,radiometric,1 µM,activity vs control,35%
CNC(=O)Nc1ccc2c(c1)[C@@]1(CC2)OC(=O)N(CC(=O)N(Cc2ccc(F)cc2)[C@@H](C)C(F)(F)F)C1=O,LCK,cell-free assay,,competition with immobilised ligand,1 µM,remaining binding,86%
CN(c1nccc(-c2cnn3ncccc23)n1)C1CC1,LCK,cell-free assay,,,1 µM,remaining signal,98%
CS(=O)(=O)N1CCCC(NC(=O)[C@H](CCC2CCCCC2)NC(=O)c2ccc(CNc3ncnc4c3nnn4-c3ccccc3)cc2)C1 (some centres unmarked),LCK,cell-free assay,,competition with immobilised ligand,0.1 µM,remaining binding,100%
c1cc(-c2cnn3cc(-c4ccc(OCCN5CCCCC5)cc4)cnc23)ccn1,LCK,enzyme activity,inhibitor,,0.5 µM,activity vs control,51.8%
Cc1ccc(C(=O)NCc2ccsc2)cc1C#Cc1cn(C(C)C)c2ncnc(N)c12,LCK,enzyme activity,inhibitor,,1 µM,activity vs control,3%
c1nc2c(Nc3ccc4c(c3)OCCO4)nc(Nc3ccc4c(c3)OCCO4)nc2[nH]1,LCK,enzyme activity,inhibitor,,10 µM,activity vs control,2.1%
CNCc1ccc(-c2cc(-c3nc(-c4ccc(S(=O)(=O)C(C)C)cc4)cnc3N)on2)cc1,LCK,enzyme activity,inhibitor,,2 µM,inhibition,64%
Cc1cn(-c2cc(NC(=O)c3ccc(C)c(Nc4nccc(-c5cccnc5)n4)c3)cc(C(F)(F)F)c2)cn1,LCK,enzyme activity,inhibitor,,0.5 µM,activity vs control,22.2%
C[C@@H](c1cccc(C#N)c1)n1cc(Cl)cc(C(N)=O)c1=N,LCK,binding,,competition with immobilised ligand,1 µM,remaining binding,90%
C=CC(=O)Nc1cc(Nc2nccc(Nc3cc(Cl)c(F)cc3C(C)(C)O)n2)c(OC)cc1N1CC[C@@H](N(C)C)C1,LCK phosphorylated,enzyme activity,inhibitor,,1 µM,inhibition,5%
Cc1cc(NC(=O)c2cccc3cc(-c4cccc5[nH]nc(N)c45)ccc23)ccc1F,LCK phosphorylated,enzyme activity,inhibitor,,0.1 µM,activity vs control,88%
CSc1cccnc1N1CCN(Cc2nc3ccccc3[nH]2)CC1,LCK,binding,,competition with immobilised ligand,1 µM,remaining binding,100%
CNc1cccc2cc(C(=O)Nc3ccc(C(=O)O)cc3)c(=O)[nH]c12,LCK,enzyme activity,inhibitor,,10 µM,inhibition,0.91%
CN(C)c1ncc(F)c(-c2cnn3ncccc23)n1,LCK,cell-free assay,,,1 µM,remaining signal,76%
COc1cc2ncnc(Nc3ccc(Oc4ccccc4)cc3C)c2cc1OC,LCK,enzyme activity,inhibitor,,1 µM,inhibition,92%
CCS(=O)(=O)c1cc2cc(C[C@@](O)(CC(C)(C)c3ccc(F)cc3C(N)=O)C(F)(F)F)[nH]c2cn1,LCK,cell-free assay,,competition with immobilised ligand,1 µM,remaining binding,81%
CC/C(=N\NC(=O)NCc1cccc(O)c1)c1ccc(O)c(C)c1O,LCK,enzyme activity,inhibitor,,0.1 µM,inhibition,2%
CC1CCCN1c1nccc(-c2cnn3ncccc23)n1 (centres unmarked),LCK,cell-free assay,,,1 µM,remaining signal,100%
CC(=O)C1=C(C)N(c2cccc(C(F)(F)F)c2)C(=O)N[C@@H]1c1ccc(C#N)nc1,LCK,cell-free assay,,competition with immobilised ligand,1 µM,remaining binding,100%
CNC(=O)c1cc2c(Oc3ccc(NC(=O)C4(C(=O)Nc5ccc(F)cc5)CC4)cc3)ccnc2cc1OC,LCK,enzyme activity,inhibitor,radiometric,1 µM,inhibition,99%
